Measurements as given in ChEMBL document CHEMBL2346655, “Synthesis and in vitro biological evaluation of 2,6,9-trisubstituted purines targeting multiple cyclin-dependent kinases” (Eur J Med Chem, 2013).
The source made the active and inactive calls. The rule behind the calls is not given here.

Tests used:
[1] = tested on: HCT-116; test: Cell cycle arrest in human HCT116 cells assessed as accumulation at S phase at 0.2 uM after 24 hrs by propidium iodide staining-based flow cytometric analysis (reference value: 31.6%); type: functional
Summary of the method: (§1)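 Sub-confluent cells treated at several concentrations for 24 h, then pulsed with 10 μM BrdU for 30 min at 37 °C before harvest. Cells were PBS-washed, fixed in 70% ethanol, denatured in 2 M HCl and neutralized. Stained with fluorescein anti-BrdU and propidium iodide; DNA content read by flow cytometry with 488 nm excitation.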

[2] = tested on: HCT-116; test: Cell cycle arrest in human HCT116 cells assessed as accumulation at G1 phase at 0.2 uM after 24 hrs by propidium iodide staining-based flow cytometric analysis (reference value: 48.8%); type: functional; summary of the method: as §1
[3] = tested on: G-361; test: Ratio of roscovitine IC50 to compound IC50 for human G361 cells; type: functional
Summary of the method: (§2)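 Cytotoxicity IC50s underlying the ratio: cells treated in triplicate with three-fold compound dilutions for 72 h, then Calcein AM added and live-cell fluorescence read at 485/538 nm (ex/em).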

[4] = tested on: HOS; test: Ratio of roscovitine IC50 to compound IC50 for human HOS cells; type: functional; summary of the method: as §2
[5] = tested on: HCT-116; test: Ratio of roscovitine IC50 to compound IC50 for human HCT116 cells; type: functional; summary of the method: as §2
[6] = biological target: Cyclin-dependent kinase 5/CDK5 activator 1 (Homo sapiens, UniProt Q00535); test: Inhibition of CDK5/P35 (unknown origin) using histone H1 as substrate; type: protein-complex assay
[7] = tested on: HOS; test: Cytotoxicity against human HOS cells assessed as reduction in number of viable cells after 72 hrs by fluorescence assay; type: functional, cell-based
Summary of the method: (§3)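 Three-fold compound dilutions tested in triplicate on cultured cells for 72 h. Viable cells detected by adding Calcein AM and reading fluorescence at 485/538 nm (ex/em).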

[8] = tested on: CCRF-CEM; test: Cytotoxicity against human CEM cells assessed as reduction in number of viable cells after 72 hrs by fluorescence assay; type: functional, cell-based; summary of the method: as §3
[9] = tested on: HCT-116; test: Cytotoxicity against human HCT116 cells assessed as reduction in number of viable cells after 72 hrs by fluorescence assay; type: functional, cell-based; conditions: HCT-116, 72 h; summary of the method: as §3
[10] = tested on: MCF7; test: Cytotoxicity against human MCF7 cells assessed as reduction in number of viable cells after 72 hrs by fluorescence assay; type: functional, cell-based; conditions: MCF7, 72 h; summary of the method: as §3
[11] = tested on: K562; test: Cytotoxicity against human K562 cells assessed as reduction in number of viable cells after 72 hrs by fluorescence assay; type: functional, cell-based; conditions: K562, 72 h; summary of the method: as §3
[12] = tested on: K562; test: Induction of apoptosis in human K562 cells assessed as caspase-3/7 activation by fluorescence assay; type: functional, cell-based
Summary of the method: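 After 24 h treatment, cells were lysed on ice for 20 min in pH 7.4 HEPES/KCl/EDTA/EGTA/0.2% CHAPS buffer with protease inhibitors and cleared at 10,000 × g for 30 min at 4 °C. Protein was equalized, then incubated for 1 h with 100 μM Ac-DEVD-AMC in PIPES buffer pH 7.3 containing DTT. Fluorescence was read at 355/460 nm; 100 μM Ac-DEVD-CHO served as the negative control.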

[13] = tested on: K562; test: Induction of apoptosis in human K562 cells assessed as caspase-3 activation up to 5 uM after 24 hrs by immunoblotting analysis; type: functional, cell-based
Summary of the method: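 Cells were treated for 24 h, harvested directly into Laemmli sample buffer, and run on SDS-PAGE. Proteins were blotted to nitrocellulose, blocked, probed overnight with primary antibodies, then with peroxidase-linked secondaries. Bands were detected by ECL with a CCD camera. PCNA and tubulin served as loading references.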

[14] = biological target: T1, CDK9/cyclin T1 (Homo sapiens) (UniProt O60563+P50750); test: Inhibition of CDK9/CyclinT1 in human ARN8 cells assessed as increase in p53-dependent transcriptional activity after 24 hrs by beta-galactosidase reporter gene assay; type: cell-based
Summary of the method: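 Arn-8 human melanoma cells stably carrying p53-responsive pRGCΔfoslacZ reporter; 24 h compound exposure, then permeabilized with 0.3% Triton X-100 for 15 min. 4-Methylumbelliferon-β-D-galactopyranoside added (80 μM final); fluorescence read at 355/460 nm (ex/em) after 1 h as β-galactosidase activity.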

[15] = biological target: T1, CDK9/cyclin T1 (Homo sapiens); test: Inhibition of CDK9/CyclinT1 in human HCT116 cells assessed as increase in p21 expression at 1 to 5 uM after 24 hrs by immunoblotting analysis; type: cell-based; conditions: HCT-116
Summary of the method: (§4)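 Immunoblot: cells lysed by harvesting in Laemmli sample buffer, proteins run on SDS-PAGE, electroblotted to nitrocellulose, blocked, primary antibodies overnight, peroxidase-conjugated secondaries, ECL detection by CCD camera. Antibodies included anti-phospho RNA polymerase II (S2), anti-RNA polymerase II (ARNA-3), anti-p53 (DO-1), anti-p21waf1 (118), anti-PCNA.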

[16] = biological target: T1, CDK9/cyclin T1 (Homo sapiens); test: Inhibition of CDK9/CyclinT1-mediated phosphorylation of RNA polymerase 2 at Ser5 in human K562 cells up to 25 uM after 24 hrs by immunoblotting analysis; type: cell-based; summary of the method: as §4
[17] = biological target: Cyclin-dependent kinase 7/ cyclin H (Homo sapiens) (UniProt P51946+P50613); test: Inhibition of CDK7/CyclinH/MAT1-mediated phosphorylation of RNA polymerase 2 at Ser5 in human K562 cells up to 25 uM after 24 hrs by immunoblotting analysis; type: cell-based
[18] = tested on: K562; test: Cell cycle arrest in human K562 cells assessed as accumulation at S phase after 24 hrs by BrdU incorporation assay; type: functional, cell-based
Summary of the method: (§5)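 Sub-confluent cells were exposed to compound for 24 h, then pulse-labeled with 10 μM BrdU for 30 min at 37 °C. After ethanol (70%) fixation and 2 M HCl denaturation, cells were stained with fluorescein anti-BrdU antibody plus propidium iodide. The BrdU-positive S-phase fraction was quantified by flow cytometry (488 nm laser).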

[19] = tested on: HCT-116; test: Cell cycle arrest in human HCT116 cells assessed as accumulation at S phase after 24 hrs by BrdU incorporation assay; type: functional, cell-based; summary of the method: as §5
[20] = tested on: K562; test: Cell cycle arrest in human K562 cells assessed as accumulation at S phase at 5 uM after 24 hrs by propidium iodide staining-based flow cytometric analysis (reference value: 38.8%); type: functional; summary of the method: as §1
[21] = tested on: K562; test: Cell cycle arrest in human K562 cells assessed as accumulation at G2/M phase at 0.2 uM after 24 hrs by propidium iodide staining-based flow cytometric analysis (reference value: 13.8%); type: functional; summary of the method: as §1
[22] = tested on: K562; test: Cell cycle arrest in human K562 cells assessed as accumulation at S phase at 0.2 uM after 24 hrs by propidium iodide staining-based flow cytometric analysis (reference value: 38.8%); type: functional; summary of the method: as §1
[23] = tested on: HCT-116; test: Cell cycle arrest in human HCT116 cells assessed as accumulation at S phase at 5 uM after 24 hrs by propidium iodide staining-based flow cytometric analysis (reference value: 31.6%); type: functional; summary of the method: as §1
[24] = tested on: HCT-116; test: Cell cycle arrest in human HCT116 cells assessed as accumulation at G1 phase at 5 uM after 24 hrs by propidium iodide staining-based flow cytometric analysis (reference value: 48.8%); type: functional; summary of the method: as §1
[25] = tested on: HCT-116; test: Cell cycle arrest in human HCT116 cells assessed as accumulation at subG1 phase at 5 uM after 24 hrs by propidium iodide staining-based flow cytometric analysis (reference value: 1.4%); type: functional; summary of the method: as §1
[26] = tested on: HCT-116; test: Cell cycle arrest in human HCT116 cells assessed as accumulation at G2/M phase at 1 uM after 24 hrs by propidium iodide staining-based flow cytometric analysis (reference value: 19.6%); type: functional; summary of the method: as §1
[27] = tested on: HCT-116; test: Cell cycle arrest in human HCT116 cells assessed as accumulation at S phase at 1 uM after 24 hrs by propidium iodide staining-based flow cytometric analysis (reference value: 31.6%); type: functional; summary of the method: as §1

Cyclin-dependent kinase 5/CDK5 activator 1, sequence (Q00535 whole entry): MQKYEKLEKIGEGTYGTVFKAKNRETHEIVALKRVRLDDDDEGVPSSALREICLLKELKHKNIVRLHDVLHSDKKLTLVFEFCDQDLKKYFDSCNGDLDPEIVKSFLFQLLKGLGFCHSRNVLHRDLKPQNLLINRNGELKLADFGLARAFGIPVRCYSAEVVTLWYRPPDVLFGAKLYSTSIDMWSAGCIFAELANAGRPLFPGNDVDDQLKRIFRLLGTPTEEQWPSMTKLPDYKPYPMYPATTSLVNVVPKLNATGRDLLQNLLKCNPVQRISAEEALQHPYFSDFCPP
Cyclin-dependent kinase 5/CDK5 activator 1, sequence (Q15078 whole entry, further chain): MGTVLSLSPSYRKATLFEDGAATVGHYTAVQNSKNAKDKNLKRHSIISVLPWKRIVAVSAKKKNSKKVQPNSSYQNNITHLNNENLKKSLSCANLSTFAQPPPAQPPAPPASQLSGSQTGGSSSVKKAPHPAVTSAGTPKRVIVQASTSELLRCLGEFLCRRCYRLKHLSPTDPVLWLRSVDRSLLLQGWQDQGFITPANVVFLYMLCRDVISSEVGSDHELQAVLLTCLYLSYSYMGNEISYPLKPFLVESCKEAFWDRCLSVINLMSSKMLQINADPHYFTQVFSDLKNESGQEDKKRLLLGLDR

## CC[C@@H](Nc1nc(NCc2cc(Cl)ccc2O)c2ncn(C(C)C)c2n1)C(C)O (mixture of isomers)
[1]
  Activity: 31.1%
[2]
  Activity: 45.6%
[3]
  Ratio IC50: >9
[4]
  Ratio IC50: >9
[5]
  Ratio IC50: >9
[6]
  IC50: 71 nM
[7]
  IC50: 2700 nM
[8]
  IC50: 1600 nM
[9]
  IC50: 2000 nM
[10]
  IC50: 2600 nM
[11]
  IC50: 3.3 µM
[12]
  Activity: Dose-dependent effect
[13]
  Activity: inactive
[14]
  inhibition: Dose-dependent effect
[15]
  inhibition: Active
[16]
  inhibition: Active
[17]
  inhibition: Active
[18]
  Activity: Dose-dependent effect
[19]
  Activity: Dose-dependent effect
[20]
  Activity: 27.8%
[21]
  Activity: 25.8%
[22]
  Activity: 38.5%
[23]
  Activity: 33.7%
[24]
  Activity: 29.5%
[25]
  Activity: 4.6%
[26]
  Activity: 31.8%
[27]
  Activity: 28.8%
